Legend:
Settings in all cases: in vivo
[1] = Biodistribution in tumor of B16F0 tumor bearing C57BL/6J mouse at 0.37-0.74 MBq, iv after 24 hrs in presence of haloperidol; type: ADME, organism-based, B16-F0
Method in brief: (§1)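 B16F0 tumor-bearing C57BL/6J mice, groups of n = 5, given haloperidol 1 mg/kg i.v. 5 min before the i.v. [¹²³I]tracer (0.37-0.74 MBq). Killed at 1 or 24 h. Tissues γ-counted as for biodistribution and compared with untreated controls by one-way ANOVA, significance p < 0.01.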

Lung [2] = test: Biodistribution in lung of B16F0 tumor bearing C57BL/6J mouse at 0.37-0.74 MBq, iv after 24 hrs in presence of haloperidol; type: ADME, organism-based
Method in brief: (§2)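 Haloperidol blocking in B16F0-bearing C57BL/6J mice: 1 mg/kg haloperidol was given iv 5 min before the iv [¹²³I]benzamide (0.37-0.74 MBq). Groups of n = 5 were killed at 1 or 24 h. Tissues were weighed and γ-counted as in the biodistribution study and compared with untreated controls by one-way ANOVA, with p < 0.01 taken as significant.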

Liver [3] = test: Biodistribution in liver of B16F0 tumor bearing C57BL/6J mouse at 0.37-0.74 MBq, iv after 24 hrs; type: ADME, organism-based
Method in brief: (§3)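 Female C57BL/6J mice (15-18 g) were given B16F0 cells subcutaneously in the left flank (0.1 mL of 3 × 10⁶ viable cells/mL in Ca²⁺/Mg²⁺-free PBS) at 6-7 weeks and used after ten days. [¹²³I]benzamide (0.37-0.74 MBq, 100 µL, saline) was injected via the tail vein. Groups of n = 5 were killed by CO₂ and cervical dislocation. Organs were weighed and γ-counted, and the carcass was counted too.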

Lung [4] = test: Biodistribution in lung of B16F0 tumor bearing C57BL/6J mouse at 0.37-0.74 MBq, iv after 1 hr in presence of haloperidol; type: ADME, organism-based; method in brief: as §2
[5] = Biodistribution in eye of B16F0 tumor bearing C57BL/6J mouse at 0.37-0.74 MBq, iv after 1 hr in presence of haloperidol; type: ADME, organism-based; method in brief: as §2
Lung [6] = test: Biodistribution in lung of B16F0 tumor bearing C57BL/6J mouse at 0.37-0.74 MBq, iv after 1 hr; type: ADME, organism-based; method in brief: as §3
Kidney [7] = test: Biodistribution in kidney of B16F0 tumor bearing C57BL/6J mouse at 0.37-0.74 MBq, iv after 24 hrs in presence of haloperidol; type: ADME, organism-based; method in brief: as §2
Brain [8] = test: Biodistribution in brain of B16F0 tumor bearing C57BL/6J mouse at 0.37-0.74 MBq, iv after 1 hr in presence of haloperidol; type: ADME, organism-based
Heart [9] = test: Biodistribution in heart of B16F0 tumor bearing C57BL/6J mouse at 0.37-0.74 MBq, iv after 1 hr; type: ADME, organism-based; method in brief: as §3
Lung [10] = test: Biodistribution in lung of B16F0 tumor bearing C57BL/6J mouse at 0.37-0.74 MBq, iv after 24 hrs; type: ADME, organism-based; method in brief: as §3
Brain [11] = test: Biodistribution in brain of B16F0 tumor bearing C57BL/6J mouse at 0.37-0.74 MBq, iv after 1 hr; type: ADME, organism-based; method in brief: as §3
Lung [12] = test: Biodistribution in lung of B16F0 tumor bearing C57BL/6J mouse at 0.37-0.74 MBq, iv after 6 hrs; type: ADME, organism-based; method in brief: as §3
Liver [13] = test: Biodistribution in liver of B16F0 tumor bearing C57BL/6J mouse at 0.37-0.74 MBq, iv after 1 hr in presence of haloperidol; type: ADME, organism-based; method in brief: as §2
Brain [14] = test: Biodistribution in brain of B16F0 tumor bearing C57BL/6J mouse at 0.37-0.74 MBq, iv after 6 hrs; type: ADME, organism-based; method in brief: as §3
[15] = Biodistribution in melanoma of B16F0 tumor bearing C57BL/6J mouse at 0.37-0.74 MBq, iv after 1 hr; type: ADME, organism-based, B16-F0; method in brief: as §3
Heart [16] = test: Biodistribution in heart of B16F0 tumor bearing C57BL/6J mouse at 0.37-0.74 MBq, iv after 6 hrs; type: ADME, organism-based; method in brief: as §3
[17] = Biodistribution in tumor of B16F0 tumor bearing C57BL/6J mouse at 0.37-0.74 MBq, iv after 1 hr in presence of haloperidol; type: ADME, organism-based, B16-F0; method in brief: as §1
Blood [18] = test: Biodistribution in blood of B16F0 tumor bearing C57BL/6J mouse at 0.37-0.74 MBq, iv after 6 hrs; type: ADME, organism-based; method in brief: as §3
[19] = Biodistribution in eye of B16F0 tumor bearing C57BL/6J mouse at 0.37-0.74 MBq, iv after 24 hrs in presence of haloperidol; type: ADME, organism-based; method in brief: as §2
Blood [20] = test: Biodistribution in blood of B16F0 tumor bearing C57BL/6J mouse at 0.37-0.74 MBq, iv after 24 hrs in presence of haloperidol; type: ADME, organism-based
Liver [21] = test: Biodistribution in liver of B16F0 tumor bearing C57BL/6J mouse at 0.37-0.74 MBq, iv after 1 hr; type: ADME, organism-based; method in brief: as §3
Blood [22] = test: Biodistribution in blood of B16F0 tumor bearing C57BL/6J mouse at 0.37-0.74 MBq, iv after 24 hrs; type: ADME, organism-based; method in brief: as §3
Liver [23] = test: Biodistribution in liver of B16F0 tumor bearing C57BL/6J mouse at 0.37-0.74 MBq, iv after 6 hrs; type: ADME, organism-based; method in brief: as §3
[24] = Biodistribution in melanoma of B16F0 tumor bearing C57BL/6J mouse at 0.37-0.74 MBq, iv after 6 hrs; type: ADME, organism-based, B16-F0
Method in brief: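 Female C57BL/6J mice (15-18 g) carrying s.c. B16F0 flank tumors (0.1 mL of 3 × 10⁶ viable cells per mL in Ca²⁺/Mg²⁺-free PBS, inoculated at 6-7 weeks, used 10 days later). [¹²³I]tracer 0.37-0.74 MBq in saline, 100 µL, tail-vein i.v. Groups of n = 5 killed at 1-72 h. Organs weighed and γ-counted, carcass activity also counted, values as %ID/g.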

Kidney [25] = test: Biodistribution in kidney of B16F0 tumor bearing C57BL/6J mouse at 0.37-0.74 MBq, iv after 1 hr; type: ADME, organism-based; method in brief: as §3
Heart [26] = test: Biodistribution in heart of B16F0 tumor bearing C57BL/6J mouse at 0.37-0.74 MBq, iv after 24 hrs; type: ADME, organism-based; method in brief: as §3
Kidney [27] = test: Biodistribution in kidney of B16F0 tumor bearing C57BL/6J mouse at 0.37-0.74 MBq, iv after 6 hrs; type: ADME, organism-based; method in brief: as §3
Blood [28] = test: Biodistribution in blood of B16F0 tumor bearing C57BL/6J mouse at 0.37-0.74 MBq, iv after 1 hr in presence of haloperidol; type: ADME, organism-based
Blood [29] = test: Biodistribution in blood of B16F0 tumor bearing C57BL/6J mouse at 0.37-0.74 MBq, iv after 1 hr; type: ADME, organism-based; method in brief: as §3
Brain [30] = test: Biodistribution in brain of B16F0 tumor bearing C57BL/6J mouse at 0.37-0.74 MBq, iv after 24 hrs; type: ADME, organism-based; method in brief: as §3
Kidney [31] = test: Biodistribution in kidney of B16F0 tumor bearing C57BL/6J mouse at 0.37-0.74 MBq, iv after 1 hr in presence of haloperidol; type: ADME, organism-based; method in brief: as §2
Kidney [32] = test: Biodistribution in kidney of B16F0 tumor bearing C57BL/6J mouse at 0.37-0.74 MBq, iv after 24 hrs; type: ADME, organism-based; method in brief: as §3
Liver [33] = test: Biodistribution in liver of B16F0 tumor bearing C57BL/6J mouse at 0.37-0.74 MBq, iv after 24 hrs in presence of haloperidol; type: ADME, organism-based; method in brief: as §2
Brain [34] = test: Biodistribution in brain of B16F0 tumor bearing C57BL/6J mouse at 0.37-0.74 MBq, iv after 24 hrs in presence of haloperidol; type: ADME, organism-based
[35] = Biodistribution in melanoma of B16F0 tumor bearing C57BL/6J mouse at 0.37-0.74 MBq, iv after 24 hrs; type: ADME, organism-based, B16-F0; method in brief: as §3

Drug uptake [1]: 3.3 % ID/g
Drug uptake (Lung [2]): 0.14 % ID/g
Drug uptake (Liver [3]): 0.29 % ID/g
Drug uptake (Lung [4]): 9.7 % ID/g
Drug uptake [5]: 34.8 % ID/g
Drug uptake (Lung [6]): 10.8 % ID/g
Drug uptake (Kidney [7]): 0.1 % ID/g
Drug uptake (Brain [8]): 1.61 % ID/g
Drug uptake (Heart [9]): 3 % ID/g
Drug uptake (Lung [10]): 0.33 % ID/g
Drug uptake (Brain [11]): 3.1 % ID/g
Drug uptake (Lung [12]): 6.4 % ID/g
Drug uptake (Liver [13]): 10.1 % ID/g
Drug uptake (Brain [14]): 0.48 % ID/g
Drug uptake [15]: 10.9 % ID/g
Drug uptake (Heart [16]): 0.93 % ID/g
Drug uptake [17]: 10.5 % ID/g
Drug uptake (Blood [18]): 0.34 % ID/g
Drug uptake [19]: 24.6 % ID/g
Drug uptake (Blood [20]): 0.03 % ID/g
Drug uptake (Liver [21]): 19.2 % ID/g
Drug uptake (Blood [22]): 0.04 % ID/g
Drug uptake (Liver [23]): 3.8 % ID/g
Drug uptake [24]: 12.5 % ID/g
Drug uptake (Kidney [25]): 8.7 % ID/g
Drug uptake (Heart [26]): 0.09 % ID/g
Drug uptake (Kidney [27]): 3.4 % ID/g
Drug uptake (Blood [28]): 1.46 % ID/g
Drug uptake (Blood [29]): 1 % ID/g
Drug uptake (Brain [30]): 0.09 % ID/g
Drug uptake (Kidney [31]): 7.3 % ID/g
Drug uptake (Kidney [32]): 0.22 % ID/g
Drug uptake (Liver [33]): 0.12 % ID/g
Drug uptake (Brain [34]): 0.06 % ID/g
Drug uptake [35]: 5.5 % ID/g
Compound: O=C(NC1CCN(CCF)CC1)c1ccc(I)cc1
